pIC50: −log10 of the molar value. The source made the active and inactive calls. The calls are words filed in the database; no cut-off is given here.
Key:
HeLa = assay: Cytotoxicity against human HeLa cells by MTT assay; type: functional, cell-based
Method in brief: (§1)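 MTT colorimetric proliferation assay on human and murine tumour cell lines. Compounds tested over 50 to 0.1 µM; IC50 calculated from the concentration response.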

MCF7 = assay: Cytotoxicity against human MCF7 cells by MTT assay; type: functional, cell-based; method in brief: as §1
NCI-H295R = assay: Cytotoxicity against human H295R cells by MTT assay; type: functional, cell-based; method in brief: as §1
OVCAR-3 [1] = assay: Cell cycle arrest at G2/M phase in Ovcar3 cells at 5-10 uM; type: functional, Homo sapiens
HepG2 [2] = assay: Cytotoxicity against human HepG2 cells by MTT assay; type: functional, cell-based; method in brief: as §1
A549 = assay: Cytotoxicity against human A549 cells by MTT assay; type: functional, cell-based
HepG2 [3] = assay: Cell cycle arrest at G2/M phase in HepG2 cells at 5-10 uM; type: functional, Homo sapiens
4T1 = assay: Cytotoxicity against mouse 4T1 cells by MTT assay; type: functional, cell-based; method in brief: as §1
HT-29 = assay: Cytotoxicity against human HT29 cells by MTT assay; type: functional, cell-based; method in brief: as §1
OVCAR-3 [4] = assay: Cytotoxicity against human Ovcar3 cells by MTT assay; type: functional, cell-based; method in brief: as §1
PT-45 = assay: Cytotoxicity against human PT45 cells by MTT assay; type: functional, cell-based; method in brief: as §1
ARO = assay: Cytotoxicity against human Aro cells by MTT assay; type: functional, cell-based; method in brief: as §1
BNL [5] = assay: Cytotoxicity against mouse BNL cells by MTT assay; type: functional, cell-based; method in brief: as §1
Aromatase [6] = target: T1, Aromatase (Homo sapiens, UniProt P11511); assay: Inhibition of aromatase activity in H295R cells at 10 uM; type: cell-based
T1 sequence (P11511 whole entry): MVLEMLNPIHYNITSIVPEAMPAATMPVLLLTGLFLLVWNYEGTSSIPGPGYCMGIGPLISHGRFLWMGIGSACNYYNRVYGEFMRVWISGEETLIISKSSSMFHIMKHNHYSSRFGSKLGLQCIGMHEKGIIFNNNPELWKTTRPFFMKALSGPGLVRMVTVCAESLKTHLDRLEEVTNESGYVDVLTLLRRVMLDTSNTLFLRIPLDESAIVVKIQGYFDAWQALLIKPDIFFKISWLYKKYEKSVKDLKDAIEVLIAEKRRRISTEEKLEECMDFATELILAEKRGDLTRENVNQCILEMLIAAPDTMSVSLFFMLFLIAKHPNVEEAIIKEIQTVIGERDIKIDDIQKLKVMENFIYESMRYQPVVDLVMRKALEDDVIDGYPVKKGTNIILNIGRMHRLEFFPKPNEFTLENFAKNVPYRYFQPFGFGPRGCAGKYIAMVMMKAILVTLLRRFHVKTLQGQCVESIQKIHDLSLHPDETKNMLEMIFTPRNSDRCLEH
Method in brief: (§2)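 H295R cells cultured 24 h in DMEM-F12 with or without forskolin (25 µM). Compound (5, 10 or 15 µM) added 1 h before [1β-³H]androstenedione substrate (0.5 µM), then 2 h further exposure. Modified tritiated water release read-out as pmol ³H₂O/h/mg protein. Letrozole reference. Mean ± SEM of three experiments in triplicate.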

Aromatase [7] = target: T1, Aromatase; assay: Inhibition of aromatase activity in H295R cells at 5 uM; type: cell-based; method in brief: as §2
Aromatase [8] = target: T1, Aromatase; assay: Inhibition of aromatase activity in H295R cells at 15 uM; type: cell-based; method in brief: as §2
Tubulin (Homo sapiens) [9] = target: T2, Tubulin (Homo sapiens) (UniProt P68371+Q9H4B7+P0DPH7+P68366+Q13509+Q71U36+P04350+Q3ZCM7+P07437+P68363+Q9BQE3+Q6PEY2+Q13885+Q9BVA1+Q9BUF5); assay: Inhibition of tubulin polymerization at 2.5 uM; type: protein-complex assay
Method in brief: (§3)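 Fluorimetric microtubule polymerization kit using purified tubulin. Compound at 5, 2.5, 1.25 and 0.625 µM; fluorescence (ex 355/em 450 nm) read every minute for 60 min. Taxol and vincristine (3 µM) as references.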

Tubulin (Homo sapiens) [10] = target: T2, Tubulin (Homo sapiens); assay: Inhibition of tubulin polymerization at 5 uM; type: protein-complex assay; method in brief: as §3
BNL [11] = assay: Cytotoxicity against BNL 1ME A.7R.1 cells subcutaneously implanted in BALB/c mouse at 40 mg/kg, ip; type: functional; conditions: route intraperitoneal
Method in brief: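 Male Balb/c mice implanted subcutaneously in the dorsal region with 10⁷ syngenic hepatocarcinoma cells. From day 2, daily intraperitoneal dosing at 40 mg/kg, with saline and vehicle control groups (n = 8-12 per group). Tumour measured daily by calipers over 10 days; volume = A × B²/2. Means ± SE.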

Tubulin (Homo sapiens) [12] = target: T2, Tubulin (Homo sapiens); assay: Microtubule disassembly in Ovcar3 cells at 5 uM; type: functional, cell-based; conditions: OVCAR-3
Method in brief: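 Ovcar-3 cells exposed 18 h to 5 µM (drug-free and vincristine 5 µM controls), fixed, stained with anti-β-tubulin antibody, and microtubule distribution examined by fluorescence microscopy.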

Activity (Aromatase [6])	Activity (Aromatase [7])	Activity (Aromatase [8])	Activity (Tubulin (Homo sapiens) [9])	Activity (Tubulin (Homo sapiens) [10])	Activity (Tubulin (Homo sapiens) [12])	SMILES	pIC50 (HeLa)	pIC50 (MCF7)	pIC50 (NCI-H295R)	Activity (OVCAR-3 [1]) [%]	pIC50 (HepG2 [2])	pIC50 (A549)	Activity (HepG2 [3]) [%]	pIC50 (4T1)	pIC50 (HT-29)	pIC50 (OVCAR-3 [4])	pIC50 (PT-45)	pIC50 (ARO)	pIC50 (BNL [5])	Activity (BNL [11]) [%]
						Nc1cccc(-c2cc(O)c3c(ccc4[nH]ccc43)n2)c1	5.15	4.82	4.30	14	4.52	4.52	17.1	4.30	< 4.30	4.30	5.10	4.52	< 4.30	
						N#Cc1cccc(-c2cc(O)c3c(ccc4[nH]ccc43)n2)c1	5.10	< 4.30	< 4.30	15	4.40	< 4.30	17.3	< 4.30	< 4.30	< 4.30	4.40	5.52	4.40	
Not Active	Not Active	Not Active				Oc1cc(-c2cccc(Br)c2)nc2ccc3[nH]ccc3c12	5.30	5.30	5.30	42.9	5.22	5.22	40.3	4.70	5.05	5.00	5.22	5.30	5.40	
						CC(=O)O[C@H]1C(=O)[C@@]2(C)[C@H]([C@H](OC(=O)c3ccccc3)[C@]3(O)C[C@H](OC(=O)[C@H](O)[C@@H](NC(=O)c4ccccc4)c4ccccc4)C(C)=C1C3(C)C)[C@]1(OC(C)=O)CO[C@@H]1C[C@@H]2O [PACLITAXEL]			7.10					6.70					6.70	
						Cc1cccc(-c2cc(O)c3c(ccc4[nH]ccc43)n2)c1	5.22	5.15	5.10	19.5	5.00	5.22	16	4.60	5.10	4.70	5.15	5.15	5.22	
						Oc1ccnc2ccc3[nH]ccc3c12	< 4.30	< 4.30	< 4.30		< 4.30	< 4.30		< 4.30	< 4.30	< 4.30	< 4.30	< 4.30	< 4.30	
Not Active	Not Active	Not Active	Dose-dependent effect	Dose-dependent effect	Active	O=c1cc(-c2ccccc2)[nH]c2ccc3[nH]ccc3c12	6.15	6.10	6.40	62	5.10	6.00	47.7	5.70	5.70	5.22	6.30	6.15	5.52	83.2
						N#Cc1ccc(-c2cc(O)c3c(ccc4[nH]ccc43)n2)cc1	4.82	4.30	4.52	14.9	5.00	4.82	21.5	4.60	< 4.30	4.30	4.70	4.40	4.82	
						O=[N+]([O-])c1cccc(-c2cc(O)c3c(ccc4[nH]ccc43)n2)c1	4.60	< 4.30	4.40	10	4.52	4.49	15.8	< 4.30	< 4.30	< 4.30	4.35	4.41	< 4.30	
						Oc1cc(-c2cccs2)nc2ccc3[nH]ccc3c12	5.22	5.15	5.30	17.5	5.00	4.82	15.6	4.70	4.52	4.60	5.10	5.15	5.10	
						Cc1cc(O)c2c(ccc3[nH]ccc32)n1	< 4.30	< 4.30	< 4.30		< 4.30	< 4.30		< 4.30	< 4.30	< 4.30	< 4.30	< 4.30	< 4.30	
						CCN(CC)CCn1ccc2c3c(O)cc(-c4ccccc4)nc3ccc21	5.30	5.10	5.22	16.6	5.15	4.92	15.1	5.05	5.22	4.74	5.30	4.70	5.30	
						COC(=O)c1cc2c([nH]1)c(OC)cc1nc(-c3ccccc3)cc(O)c12	< 4.30	< 4.30	< 4.30	14.4	< 4.30	< 4.30	15.4	< 4.30	< 4.30	< 4.30	< 4.30	< 4.30	< 4.30	
					Active	CC[C@]1(O)C[C@H]2CN(CCc3c([nH]c4ccccc34)[C@@](C(=O)OC)(c3cc4c(cc3OC)N(C=O)[C@H]3[C@@](O)(C(=O)OC)[C@H](OC(C)=O)[C@]5(CC)C=CCN6CC[C@]43[C@@H]65)C2)C1 [VINCRISTINE]			7.05					7.70				10.00	7.10	
Not Active	Not Active	Not Active				COc1cccc(-c2cc(O)c3c(ccc4[nH]ccc43)n2)c1	6.15	5.70	6.15	65.3	5.22	5.70	49.3	5.40	5.22	5.15	6.15	6.00	5.40	
